VIM-2 inhibitor: blocks Pseudomonas aeruginosa VIM-2 metallo-beta-lactamase; purified VIM-2, nitrocefin hydrolysis, epi-absorbance fluorescence; inhibition, % at 5.6 µM; 0.89% of 290,000 active;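 active = inhibition above the mean of all tested compounds plus 3 SD, cutoff set per screening run, cut at about 7.5% in these data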;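 note: red hydrolysis product quenches plate fluorescence so inhibitors raise well fluorescence; 0% = enzyme with DMSO and 100% = DMSO without enzyme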
FID counter: counter-screen for HCV NS3 helicase inhibitors: DNA intercalator displacement; DNA fluorescent intercalator displacement, fluorescence; 0.17% of 290,000 active; inhibition, % at 7.9 µM; in the data active = inhibition above about 37%;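 note: 0% = vehicle and 100% = reference compound; higher means more ethidium bromide displaced from hairpin DNA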
IMP-1 inh: inhibitors of Pseudomonas aeruginosa IMP-1 metallo-beta-lactamase; 0.45% of 290,000 active; inhibition, % at 5.6 µM; purified IMP-1, nitrocefin hydrolysis, epi-absorbance fluorescence;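 active = inhibition above the mean plus 3 SD of all compounds in the same screening run, cut at about 4.5% in these data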;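 note: 0% = IMP-1 with DMSO and 100% = DMSO wells lacking enzyme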
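System – purified recombinant IMP-1 beta-lactamase · Input – IMP-1 dispensed at 0.2 nM · Timing – 15 min preincubation plus 25 min reaction at 25 °C · Signal – Epi-absorbance fluorescence, 480 nm excitation, 530 nm emission · Measure – percent IMP-1 inhibition derived from blank-referenced optical density · Controls – Enzyme-plus-DMSO low control, enzyme-free DMSO high control · Replication – singlicate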
NS3 helicase inh: HCV NS3 helicase inhibition; NS3 helicase DNA unwinding, Cy5 molecular beacon fluorescence; 0.56% of 290,000 active; inhibition, % at 10.9 µM; AID 1800;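 active = inhibition above the mean of all tested compounds plus 3 SD, set per campaign, cut at about 35% in these data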;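 note: 0% = DMSO wells and 100% = thioflavine S control wells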
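System: Hepatitis C virus NS3 helicase domain fragment enzyme | Reagent: Annealed dual-labelled DNA beacon duplex, ATP-started | Compound dosing: 10.9 µM single point, 0.8% DMSO | Incubation: 1 h reaction at 25 °C, ATP-initiated | Technique: Cy5 fluorescence | Evaluation: Percent inhibition from t60/t0 fluorescence ratio | Benchmarks: Low DMSO, high thioflavine S at 110 µM | Replication: Singlicate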
VIM-2 inh confirm: VIM-2 inhibition, confirmation assay | inhibition, % at 5.6 µM | shares compounds with IMP-1 inh | 73% of 200 active | AID 1860 | purified VIM-2 enzyme, nitrocefin absorbance; in the data active = inhibition above about 8%;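 note: 0% = enzyme with vehicle and 100% = no enzyme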
TEM-1 counter: blocks E. coli TEM-1 beta-lactamase, VIM-2 IMP-1 counter-screen. shares compounds with IMP-1 inh. nitrocefin absorbance inhibition. inhibition, % at 5.6 µM. 50% of 200 active; in the data active = inhibition above about 0.66%
Target sequence (P62593 whole entry, looked up): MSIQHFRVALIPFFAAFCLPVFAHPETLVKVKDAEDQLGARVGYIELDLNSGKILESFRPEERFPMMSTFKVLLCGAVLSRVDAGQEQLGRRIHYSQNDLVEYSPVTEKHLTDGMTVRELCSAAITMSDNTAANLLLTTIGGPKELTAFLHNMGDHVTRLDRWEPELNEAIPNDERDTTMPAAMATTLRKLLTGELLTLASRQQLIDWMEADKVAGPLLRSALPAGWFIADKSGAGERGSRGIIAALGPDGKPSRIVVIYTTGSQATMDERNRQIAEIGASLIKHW
IMP-1 inh conf: confirmation of P. aeruginosa IMP-1 metallo-beta-lactamase inhibitors | purified IMP-1 enzyme, absorbance substrate hydrolysis | 60% of 200 active | AID 2189 | shares compounds with IMP-1 inh | inhibition, % at 5.6 µM; in the data active = inhibition above about 4.9%;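 note: 0% = enzyme with vehicle and 100% = vehicle without enzyme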
Numbers without * were called inactive; x = no result given. Sampled rows, rich in hits. Any-hit rate of the full collection: about 1.9%.

SMILES	VIM-2 inhibitor	FID counter	IMP-1 inh	NS3 helicase inh	VIM-2 inh confirm	TEM-1 counter	IMP-1 inh conf
CCN1CCN(CC(=O)Nc2ccc(N(C)C)cc2)CC1	-2.5	1.5	-0.8	2.8	x	x	x
COc1ccc(C(=O)Nc2ccc(/C(C)=N/NC(=O)c3ccncc3)cc2)cc1	13.6*	-17.5	32.4*	7.1	12.3*	-4.7	18.9*
CC(c1ccccc1)C1C(C#N)=C(N)SC(N)=C1C#N (configuration not stated)	-0.8	7.1	0.7	4.9	x	x	x
COc1cccc(C(=O)CC(=O)C(=O)Nc2cc(OC)c(OC)c(OC)c2)c1	-0.8	-19.9	-1.7	5.1	x	x	x
N=C1/C(=C\c2coc3ccccc3c2=O)C(=O)N=C2SC=CN12	9.3*	-3.6	8.6*	-0.8	16.0*	3.6*	11.6*
O=C(CC1C(=O)NCCN1Cc1ccccc1C(F)(F)F)NC1CCCCC1 (configuration not stated)	3.8	-37.3	2.4	11.9	x	x	x
Cc1[nH]n(-c2ncc(-c3ccccc3)s2)c(=O)c1C(c1ccc(Br)cc1)C(C#N)C#N (configuration not stated)	-4.1	-4.0	-4.8	18.1	x	x	x
O=[n+]1c2c(n([O-])c3ccccc31)CCCC2	13.5*	5.0	34.9*	16.1	-0.1	-1.2	-2.7
Cc1ccc(N(CC(=O)NCc2ccc3c(c2)OCO3)C(=O)c2csnn2)cc1	-2.1	-14.9	-2.0	0.9	x	x	x
Nc1cccc(N2C(=O)c3cccc4c(N)ccc(c34)C2=O)c1	21.6*	-2.3	18.0*	-7.7	18.1*	21.0*	14.0*
CCCc1cc(C(N)=S)ccn1	7.6	-6.8	4.8*	22.9	3.3	-1.2	0.5
Cc1cccc2[nH]c3c(N4CC=C(c5ccc(F)cc5)CC4)ncnc3c12	-0.8	-5.2	-1.7	-16.1	x	x	x
Cc1[nH]c2ccccc2c1/C=C/c1cc[n+](C)cc1	10.3*	5.4	9.0*	-1.8	17.4*	0.0	3.0
C/C(=C\C(=O)c1ccc(Br)cc1)Nc1cccc(Cl)c1	-3.3	-2.3	-2.3	5.6	x	x	x
CCCCn1c(=O)[nH]c2nc3cc(N)ccc3nc2c1=O	18.7*	-0.7	17.2*	13.6	21.8*	30.8*	17.7*
Nc1ccc2nc3c(=O)n(C4CCCCC4)c(=O)[nH]c3nc2c1	20.6*	-3.9	23.6*	4.3	23.3*	29.6*	16.1*
Cc1cccc(N2C(=O)c3cccc4c(N)ccc(c34)C2=O)c1	21.3*	-7.5	24.8*	4.5	21.3*	30.7*	18.8*
Cc1onc(-c2ccccc2)c1C(=O)OCC(=O)NCc1ccc(F)cc1	-2.0	-12.1	-4.7	4.6	x	x	x
C=CCOc1ccc(C2C(C(=O)c3cccs3)=C(O)C(=O)N2c2nnc(C)s2)cc1 (configuration not stated)	17.5*	-25.1	12.9*	8.7	1.8	2.6*	-0.1
Nc1ccc2nc3c(=O)n(CCc4ccccc4)c(=O)[nH]c3nc2c1	9.1*	-2.5	11.4*	19.4	19.1*	33.4*	17.6*
NS(=O)(=O)c1ccc(NC(=O)c2cccc(N3C(=O)c4ccccc4C3=O)c2)cc1	9.6*	-5.1	24.9*	-59.0	3.4	-2.0	16.6*
O=P(O)(O)COc1ccccc1P(=O)(c1ccccc1)c1ccccc1	11.8*	-4.7	5.3*	-1.5	16.5*	-3.8	-4.7
O=C(O)c1cc2cc(OCc3ccccc3)ccc2[nH]1	3.5	-5.2	-0.6	31.9	x	x	x
O=C(Nc1ccc(N2CCCCC2)cc1)c1cccnc1Cl	0.3	-2.6	-2.6	3.2	x	x	x
c1ccc(CSc2nnc(-c3ccco3)n2Cc2ccco2)cc1	-0.2	-28.6	-1.1	-6.0	x	x	x
Cc1ccc(S(=O)(=O)NCCC(=O)Nc2cc(S(=O)(=O)N(C)C)ccc2C)cc1C	-0.1	-26.0	-0.8	24.0	x	x	x
O=C(/C=C/c1ccc(Cl)cc1Cl)c1ccc[nH]1	-1.1	2.8	-2.3	1.5	x	x	x
CC(C)c1nnc(N2C(=O)C(O)=C(C(=O)c3cccs3)C2c2ccccc2)s1 (configuration not stated)	16.6*	-2.4	7.2*	5.9	0.2	-0.2	-1.5
Nc1ccc2c3c(cccc13)C(=O)N(c1ccccc1)C2=O	35.0*	-5.7	37.4*	1.8	35.2*	47.0*	32.8*
